# High-throughput results deposited in PubChem BioAssay by several laboratories.
# FXIIa inh 1536 – blocks human coagulation factor XIIa protease activity; P00748; purified FXIIa, Boc-QGR-AMC fluorogenic substrate, 2 h; inhibition, % at 5 µM; 220,000 tested, 0.3% active; in the data active means inhibition above about 40%;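 further: 0% = enzyme with no compound and 100% = blank without enzyme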
# FXIa inh 1536 – inhibitors of human coagulation factor XIa. P03951. purified FXIa, Boc-Glu-Ala-Arg-AMC fluorogenic substrate. inhibition, % at 5 µM. 220,000 tested, 0.14% active. AID 798;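 active means inhibition of at least 40%; inactive means inhibition below 40%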;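 further: fluorescence of freed AMC excited at 355 nm; 0% = enzyme without compound and 100% = no enzyme blank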
# Target sequence (P03951 19-387 limits assumed): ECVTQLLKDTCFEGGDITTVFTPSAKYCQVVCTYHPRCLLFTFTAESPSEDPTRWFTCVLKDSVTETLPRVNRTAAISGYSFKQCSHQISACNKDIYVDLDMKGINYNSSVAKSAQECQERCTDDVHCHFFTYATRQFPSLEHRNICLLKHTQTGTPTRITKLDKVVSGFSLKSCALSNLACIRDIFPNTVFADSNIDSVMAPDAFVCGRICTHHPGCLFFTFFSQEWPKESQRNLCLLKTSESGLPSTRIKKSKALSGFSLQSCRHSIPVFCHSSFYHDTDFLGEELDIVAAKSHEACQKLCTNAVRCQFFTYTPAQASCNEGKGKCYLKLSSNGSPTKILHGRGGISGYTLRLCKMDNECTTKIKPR
# Target sequence (P03951 388-625 limits assumed): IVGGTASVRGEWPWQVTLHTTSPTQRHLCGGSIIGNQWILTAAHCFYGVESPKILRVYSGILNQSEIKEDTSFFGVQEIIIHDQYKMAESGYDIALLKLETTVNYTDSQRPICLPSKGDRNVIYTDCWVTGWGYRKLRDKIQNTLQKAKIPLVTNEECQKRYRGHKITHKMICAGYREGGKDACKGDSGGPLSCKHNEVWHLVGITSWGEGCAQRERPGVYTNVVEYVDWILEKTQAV
# hK5 inh – blocks human kallikrein 5 protease activity; Q9Y337; recombinant hK5, fluorogenic AMC substrate cleavage; inhibition, % at 5 µM; 210,000 tested, 0.59% active; AID 873;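 active means inhibition of 40% or more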;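 further: 0% = enzyme controls without compound and 100% = no-enzyme blanks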
# Thrombin inh – inhibitors of human thrombin; alpha-thrombin, Boc-VPR-AMC fluorogenic substrate cleavage; inhibition, % at 5 µM; 220,000 tested, 0.26% active; AID 1046;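 active means inhibition at or above 40%; inactive means inhibition below 40%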;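 further: 0% = enzyme with no compound and 100% = wells without enzyme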
#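 Test system: human alpha-thrombin; medium: pH 7.5 Tris-saline with Tween 20; times: reaction at room temperature; signal: AMC fluorescence at 355 nm excitation and 460 nm emission; also added: Boc-VPR-AMC substrate, 15 µM final; dosing: one concentration per compound, 5 µM, with 0.2% DMSO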
# Furin inhibitor – inhibitors of human furin; P09958; purified furin, fluorogenic substrate cleavage; inhibition, % at 20 µM or 30 µM; 220,000 tested, 0.061% active; in the data active means inhibition above about 25%
# Starred values were filed as active, the others as inactive; . = no result shown. Sampled rows, rich in hits. Any-hit rate of the full collection: about 1.1%.
SMILES,FXIIa inh 1536,FXIa inh 1536,hK5 inh,Thrombin inh,Furin inhibitor
Nn1c(Cc2cccc3ccccc23)nnc1SCCOc1ccc(F)cc1,41*,21,27,28,-5
O=c1oc(-c2ccco2)nc2c1cnn2-c1ccccc1,48*,14,21,17,-28
CC(C)Nc1nc(NC(C)C)nc(N(C#N)C(C)C(=O)N(C)C)n1 (stereo unspecified),11,4,-6,1,-5
CCOC(=O)Cn1cncc1-c1ccc([N+](=O)[O-])cc1,14,14,-9,-1,-5
CN(C)S(=O)(=O)N1CCc2ccccc21,23,10,72*,24,-18
O=C(NCCCCNC(=O)C(F)(F)F)C(F)(F)F,0,-2,-14,0,-20
CC(CCc1ccccc1)NC(=O)CNC(=S)N(Cc1cccs1)C1CCCC1 (stereo unspecified),4,2,-3,-7,-13
CCOc1ccc(/C=C2/SC(=S)N(n3c(C)ccc3C)C2=O)cc1,4,1,25,-3,-9
CN1CCN(C(=O)c2ccc(C(C)(C)C)cc2)CC1,14,-1,-8,2,-21
CCN(CC)CCNC(=O)c1ccc(NC(=O)c2cccc(S(=O)(=O)Nc3ccc(C)cc3)c2)cc1,22,101*,20,15,-21
Cc1cc2c(NC(=O)Nc3ccccc3)cccc2nn1,35,33,57*,2,0
CC(C)CNC(=O)C(=O)NNC(=O)c1ccco1,6,-1,1,-7,-35
CSc1ccc(CN2CCN(C3CCCC3)C(CCO)C2)cc1 (stereo unspecified),5,5,.,2,-26
COCCNC(=O)Cn1nc(C(F)(F)F)cc1C,11,13,44*,104*,-4
CC(=O)c1sc(NC(=O)COc2ccc(Cl)cc2C)nc1C,71*,36,59*,24,-9
C=CCNC(=S)N/N=C/c1ccc(C)c([N+](=O)[O-])c1,106*,41*,62*,24,-11
CN(CC(=O)OCC(=O)NCc1ccccc1)S(=O)(=O)c1ccc(Cl)cc1,0,-1,-21,-6,-10
Cc1cc(C(=O)Nc2ccc(N3CCOCC3)cc2)c2ccccc2n1,44*,11,1,0,-17
CCNC(=O)COC(=O)c1csc2c1CCCC2,-3,-6,-10,-6,-13
Clc1ccc(-c2cc(-c3nnc4n3CCCCC4)c3ccccc3n2)cc1,12,1,-3,-2,-17
CC(=O)c1ccc(Nc2cc(C)nc3c(C)cc(C)cc23)cc1,31,26,44*,11,7
N/C(=N\OC(=O)c1ccc(Cl)cc1Cl)c1ccccn1,29,31,53*,-4,-8
CC1(C)N([O-])C2=C(CCCC2)[N+]1=O,7,-6,7,8,-10
Clc1ccc(-c2csc(N3CCOCC3)n2)cc1,38,48*,45*,24,-13
CCCn1cc(C(=O)OCC)c(=O)c2cc(F)c(F)cc21,31,65*,23,4,-5
SMILES,FXIIa inh 1536,FXIa inh 1536,hK5 inh,Thrombin inh,Furin inhibitor
O=C(Nc1ccccc1N1CCCC1)c1ccc([N+](=O)[O-])cc1Cl,1,-2,-10,-7,-18
CCNc1nc(NC(C)C)nc(OCCNS(=O)(=O)c2cc(C)ccc2C)n1,14,9,-4,-1,-20
CCn1ncc(C2=NOC(C(=O)NCc3ccccc3)C2)c1C (stereo unspecified),16,2,45*,18,-18
O=C(CNCc1ccc(Cl)cc1)Nc1ccc2c(c1)OCCO2,10,0,1,-2,-19
CCCOC(=O)c1ccc(NC(=O)c2cc(=O)[nH]c3ccccc23)cc1,7,8,-3,5,-8
CCCC(C)C(=O)Nc1ccc(F)c(Cl)c1 (stereo unspecified),38,27,19,62*,-14
Cc1cc(C)n(S(=O)(=O)c2cc(C)c(C)cc2C)n1,7,-10,-2,0,-16
O=C(CBr)N1CCc2ccccc2C(c2ccccc2)C1 (stereo unspecified),10,2,4,-1,-14
CC(C)CNc1nc(Oc2ccc(=O)[nH]n2)nc(N2CCOCC2)n1,10,-5,-16,-1,-19
CC1Cn2c(nc(=O)c3c2NCN(CCc2ccccc2)C3)S1 (stereo unspecified),5,-3,-1,-3,-28
CCC(C)NC(=O)C1CN(S(=O)(=O)c2ccccc2)CCN1S(=O)(=O)c1ccccc1 (stereo unspecified),41*,33,0,3,-17
OC(CN1C2=NCCN2c2ccccc21)c1ccccc1 (stereo unspecified),24,4,-5,2,-28
CC(=O)Nc1ccc(S(=O)(=O)NCc2cccnc2)cc1,1,22,47*,31,-10
COc1cccc(C(=O)Nc2nc(SCc3ccc(Cl)cc3)n[nH]2)c1,34,8,29,51*,-20
COC(=O)CN1C(=O)C(O)(CC(=O)c2ccc(Cl)cc2)c2ccccc21 (stereo unspecified),9,7,8,41*,-17
O=C(C[n+]1cn(C(F)F)c2ccccc21)c1ccc(OC(F)F)cc1,6,-2,0,-3,-29
Cc1nn(C)c(C)c1S(=O)(=O)N1CCC(C(=O)NCCC2=CCCCC2)CC1,41*,7,65*,42*,-37
CC(OC(=O)CCCN1C(=O)c2ccccc2C1=O)C(=O)Nc1ncc(Cl)cc1Cl (stereo unspecified),-1,1,70*,26,-21
O=C(NCc1ccc2c(c1)OCO2)c1c[nH]c2ccc(S(=O)(=O)N3CCOCC3)cc2c1=O,13,6,-12,55*,-11
CCOc1cc(S(=O)(=O)N2CCCCC2)ccc1Cl,18,5,60*,104*,-18
CC1CCC(NC(=O)C2CCC(CNc3c(N4CCCCC4)c(=O)c3=O)CC2)CC1 (stereo unspecified),9,1,3,-1,-12
OC1(c2ccc(F)cc2)CCN(Cc2nnnn2Cc2cccs2)CC1,11,2,36,61*,-24
CCCn1c(N)c(NCCN2CCOCC2)c(=O)[nH]c1=O,-1,-10,-6,-27,-14
CCC(=O)n1nc(-c2ccc(Cl)cc2)nc1SC,34,22,-7,57*,-14
COc1cc(S(=O)(=O)Nc2ncccc2C)c(OC)cc1Cl,4,-10,-11,-8,28*
C=CCn1c(SCC(=O)N2CCN(c3ccccc3)CC2)nnc1-c1ccco1,4,-1,-3,-3,5
COc1cc(C(=O)ON=C2C(C)=CC(=O)C=C2C)cc(OC)c1OC,32,2,6,7,-16
COc1ccc(/C=c2\s/c(=C\C(=O)C(C)(C)C)[nH]c2=O)cc1O,10,5,6,1,9
